Source: PubChem (several laboratories)
This is a sample that favours compounds with a hit; in the whole collection about 2.1% have one here.
SUMO Mot1 rescue: SUMOylation pathway inhibition by Mot1-301 growth rescue | AID 2716 | growth rescue, % at 18.8 µM | 1% of 320,000 active | S. cerevisiae Mot1-301 growth rescue, ATP luminescence, 38.5C; percent above DMSO median, 100 means doubled;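 active = every valid replicate shows activation above 250% relative to neutral control wells; inactive = the rest, any valid replicate at or below 250%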
cardiac RTF act: cardiac RTF calcium sensitization; 0.24% of 340,000 active; IANBD-labeled TnC RTF fluorescence at EC20 calcium; 0% EC20 calcium, 100% full calcium; activation, % at 7.2 µM; P19429+P45379; AID 493008;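 active = activation above the mean over all tested compounds plus 3 SD, cut at about 30% in these data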;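 note: rise in fluorescence read as greater calcium sensitivity of cardiac thin filaments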
Efflux pump mplx: inhibitors of Candida antifungal efflux pumps expressed in yeast | S. cerevisiae Candida pump triplex, Nile Red efflux | inhibition, % at 10 µM | 0.44% of 330,000 active | AID 485275;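 active = plate passing quality check with inhibition over a set limit, or well fluorescence over plate mean plus 4 SD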;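 note: Nile Red retained in pooled yeast measured as flow cytometry median fluorescence; higher means more Nile Red kept so more efflux inhibition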
ARNT TACC3 PPI: ARNT/TACC3 interaction disruption | Q9Y6A5 | AlphaScreen His-ARNT PAS-B/GST-TACC3 binding, luminescence; TACC3 fragment carries E629A point mutation | inhibition, % at 9.99 µM | 0.66% of 390,000 active | AID 623870;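 active = mean inhibition of replicates at least 50% and at least half of replicates each reaching 50%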
Cardiac RTF inh: cardiac RTF calcium desensitization. 0.12% of 340,000 active. IANBD-labeled cardiac RTF, Ca2+ fluorescence. AID 493244. inhibition, % at 7.15 µM. P19429+P45379;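 active = inhibition above the mean inhibition of all tested compounds plus 3 SD, cut at about 17% in these data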;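 note: assay run at fixed EC70 calcium of 1.6 mM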
UCH37 inh: inhibitors of human deubiquitinating enzyme UCH37. inhibition, % (concentration not given with the values). 0.33% of 330,000 active. Q9Y5K5. purified proteasome/UCH37, Ub-AMC cleavage fluorescence. AID 588478;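 active = mean inhibition over replicate wells above about 20%, limit read from the data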
Target sequence (Q9Y5K5 whole entry, looked up): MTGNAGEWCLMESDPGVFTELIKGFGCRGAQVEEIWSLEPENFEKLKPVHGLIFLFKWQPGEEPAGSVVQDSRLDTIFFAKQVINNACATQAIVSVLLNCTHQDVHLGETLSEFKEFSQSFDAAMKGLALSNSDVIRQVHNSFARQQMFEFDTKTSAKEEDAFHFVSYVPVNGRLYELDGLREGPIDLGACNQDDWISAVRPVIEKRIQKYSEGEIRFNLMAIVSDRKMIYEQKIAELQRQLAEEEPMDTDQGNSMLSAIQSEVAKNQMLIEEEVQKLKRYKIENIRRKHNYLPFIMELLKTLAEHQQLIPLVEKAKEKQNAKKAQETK
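Material: Human UCH37 enzyme supplied as purified proteasome complex | Schedule: 30 min preincubation with enzyme, 25 min cleavage at room temperature | Detection: AMC fluorescence 355/460 nm | Measure: % inhibition of Ub-AMC cleavage fluorescence | Controls: Wells without proteasome as full block, compound-free enzyme plus substrate as uninhibited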
Mot1 SUMO dose: inhibits SUMO pathway, affecting Mot1-301 yeast growth. shares compounds with SUMO Mot1 rescue. S. cerevisiae Mot1-301 galactose growth, ATP luminescence, 24 h; -100 = growth of slx-deleted rescue strain. growth activity, percent, % at 42 µM. 2,300 tested, under 10 active. AID 493004;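 active = Signal drops as the depositor expects, and the fitted half-maximal dose is no more than ten times the top valid tested dose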;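 note: more negative values mean stronger growth rescue toward the control strain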
Each line names hits and unclear results; the compound was inactive in the other large screens (follow-up assays come after a bar, where shown).

Cc1ccc2nc(NC(=O)CNS(=O)(=O)c3ccc(Br)s3)sc2c1	SUMO Mot1 rescue 520 | Mot1 SUMO dose inactive
O=Cc1coc2ccc3ccccc3c2c1=O	none
Cc1ccc(-n2[nH]c(C)c(/C=N/NC(=O)c3ccc(O)cc3O)c2=O)cc1	ARNT TACC3 PPI 62 (no result: UCH37 inh)
O=C(Nc1ccccc1C(=O)NN=Cc1ccc(F)cc1)c1ccccc1Br	none (no result: SUMO Mot1 rescue, cardiac RTF act, Efflux pump mplx, ARNT TACC3 PPI, Cardiac RTF inh)
COc1ccc(C=NNC(=O)CCn2cnc3ccccc32)cc1	none (no result: SUMO Mot1 rescue, cardiac RTF act, Efflux pump mplx, ARNT TACC3 PPI, Cardiac RTF inh)
CCC(C)C(C)=NNC(=O)CSc1nc2ccccc2[nH]1 (stereo not drawn)	none (no result: SUMO Mot1 rescue, cardiac RTF act, Efflux pump mplx, ARNT TACC3 PPI, Cardiac RTF inh)
Cc1cccc(OCc2nnc(SCC(=O)O)n2-c2ccccc2)c1	SUMO Mot1 rescue active | Mot1 SUMO dose inactive
COc1ccc(NC(=O)CSc2nnc(C)c(=O)n2N)cc1	none
CC1CCN(CCNC(=O)C2CCCN(S(=O)(=O)c3cccc4nsnc34)C2)CC1 (stereo not drawn)	SUMO Mot1 rescue 454 | Mot1 SUMO dose inactive
CN=C1SC(CC(=O)Nc2sc3c(c2C#N)CCCC3)C(=O)N1C (stereo not drawn)	SUMO Mot1 rescue 364 | Mot1 SUMO dose inactive
CC(=NNC(=S)NCCc1ccccc1)c1cccc(Br)c1	none (no result: SUMO Mot1 rescue, cardiac RTF act, Efflux pump mplx, ARNT TACC3 PPI, Cardiac RTF inh)
Nc1nc(NC(=O)Cc2ccccc2)nn1-c1ccccc1	ARNT TACC3 PPI 47.6
O=C(NN=Cc1cccs1)c1n[nH]c2c1CCCC2	none (no result: SUMO Mot1 rescue, cardiac RTF act, Efflux pump mplx, ARNT TACC3 PPI, Cardiac RTF inh)
CCOC(=O)C1=C(C)N=c2sc(=Cc3ccc(OCC(=O)O)cc3)c(=O)n2C1c1ccccc1OC (stereo not drawn)	none (no result: SUMO Mot1 rescue, cardiac RTF act, Efflux pump mplx, ARNT TACC3 PPI, Cardiac RTF inh)
O=C(CSc1ncn[nH]1)NN=Cc1ccc(F)cc1	none (no result: SUMO Mot1 rescue, cardiac RTF act, Efflux pump mplx, ARNT TACC3 PPI, Cardiac RTF inh)
CCCC(=O)Nc1ccc(C(=O)NN=Cc2ccc[nH]2)cc1	none (no result: SUMO Mot1 rescue, cardiac RTF act, Efflux pump mplx, ARNT TACC3 PPI, Cardiac RTF inh)
O=C(c1cc(N2C(=O)C3C4CCC(C4)C3C2=O)ccc1Cl)N1CCCCCC1 (stereo not drawn)	SUMO Mot1 rescue 361 (no result: UCH37 inh) | Mot1 SUMO dose inactive
Nc1nc(NC(=O)/C=C\C(=O)O)nn1-c1ccccc1	ARNT TACC3 PPI 74.1
Cc1cc(OCC(=O)NCC2CCC(C(=O)O)CC2)c2c(C)c(C)c(=O)oc2c1 (stereo not drawn)	SUMO Mot1 rescue 358 | Mot1 SUMO dose inactive
O=c1c2ccccc2ncn1Cc1ccc(Cl)c(Cl)c1	none
O=C(CCC1CCCN(C(=O)Cc2cccc(F)c2)C1)N1CCN(c2ccccn2)CC1 (stereo not drawn)	SUMO Mot1 rescue 426 | Mot1 SUMO dose inactive
Cc1ccc(CN2CCN(N=Cc3cc(Br)ccc3O)CC2)cc1	none (no result: SUMO Mot1 rescue, cardiac RTF act, Efflux pump mplx, ARNT TACC3 PPI, Cardiac RTF inh)
C/C(=N\NC(=O)Cc1csc(N2CCOCC2)n1)c1ccccc1	SUMO Mot1 rescue 476 (no result: UCH37 inh) | Mot1 SUMO dose inactive
Cc1ccc(S(=O)(=O)N2CCCC2CNC(=O)C(=O)NCc2ccccn2)cc1 (stereo not drawn)	none
CCN(CC)CCCNC(=O)C1c2ccccc2C(=O)N(CCOC)C1c1ccc(F)cc1 (stereo not drawn)	SUMO Mot1 rescue 691 | Mot1 SUMO dose inactive
CC(=NNS(=O)(=O)c1ccc(Br)cc1)c1ccncc1	none (no result: SUMO Mot1 rescue, cardiac RTF act, Efflux pump mplx, ARNT TACC3 PPI, Cardiac RTF inh)
CN(CC(=O)Nc1ccncc1)S(=O)(=O)c1ccc(Br)cc1	none
CCN(N=C/C=C/c1ccccc1)c1cc(=O)n(C)c(=O)[nH]1	none (no result: SUMO Mot1 rescue, cardiac RTF act, Efflux pump mplx, ARNT TACC3 PPI, Cardiac RTF inh)
COc1cccc(C=NNC(=O)C(=O)NN=Cc2cccc(OC)c2OC)c1OC	none (no result: SUMO Mot1 rescue, cardiac RTF act, Efflux pump mplx, ARNT TACC3 PPI, Cardiac RTF inh)
O=C(CNC(=O)c1ccccc1Br)NN=Cc1cc([N+](=O)[O-])cc(Br)c1O	none (no result: SUMO Mot1 rescue, cardiac RTF act, Efflux pump mplx, ARNT TACC3 PPI, Cardiac RTF inh)
CCCOC(=O)/C(=C\C=C\c1ccccc1)NC(=O)c1ccccc1	none
COc1ccc(NC(=O)CCC(=O)Nc2nnc(C(F)(F)F)s2)c(OC)c1	SUMO Mot1 rescue 820 | Mot1 SUMO dose inactive
O=C(CN1CCCCCCC1)NN=Cc1ccc(F)cc1F	none (no result: SUMO Mot1 rescue, cardiac RTF act, Efflux pump mplx, ARNT TACC3 PPI, Cardiac RTF inh)
CN1C(=O)c2ccc(NC(=S)NC(=O)C(C)(C)C)cc2C1=O	SUMO Mot1 rescue 439 | Mot1 SUMO dose inactive
O=c1c2ccccc2nc(SCc2ccc([N+](=O)[O-])cc2)n1CCCO	SUMO Mot1 rescue 464 | Mot1 SUMO dose inactive
CSc1nc(C=C2C=Nc3ccccc32)c(O)n1C	none (no result: SUMO Mot1 rescue, cardiac RTF act, Efflux pump mplx, ARNT TACC3 PPI, Cardiac RTF inh)
CC(NC(=O)CCc1nnc(-c2ccc(-c3ccccc3)cc2)o1)c1nc2ccccc2[nH]1 (stereo not drawn)	SUMO Mot1 rescue 452 | Mot1 SUMO dose inactive
